Source: paper PMC3180826 (ACS chemical neuroscience, 2010)
Where a chain is given by its changes, count along the chain named.

How the values were obtained:
M5 = target: T1, M5 (Homo sapiens, UniProt P08912); test: [3H]-NMS competition binding, M5 CHO membranes; conditions: concentrations well above those required to fully activate M1
T1 sequence (P08912 1-532): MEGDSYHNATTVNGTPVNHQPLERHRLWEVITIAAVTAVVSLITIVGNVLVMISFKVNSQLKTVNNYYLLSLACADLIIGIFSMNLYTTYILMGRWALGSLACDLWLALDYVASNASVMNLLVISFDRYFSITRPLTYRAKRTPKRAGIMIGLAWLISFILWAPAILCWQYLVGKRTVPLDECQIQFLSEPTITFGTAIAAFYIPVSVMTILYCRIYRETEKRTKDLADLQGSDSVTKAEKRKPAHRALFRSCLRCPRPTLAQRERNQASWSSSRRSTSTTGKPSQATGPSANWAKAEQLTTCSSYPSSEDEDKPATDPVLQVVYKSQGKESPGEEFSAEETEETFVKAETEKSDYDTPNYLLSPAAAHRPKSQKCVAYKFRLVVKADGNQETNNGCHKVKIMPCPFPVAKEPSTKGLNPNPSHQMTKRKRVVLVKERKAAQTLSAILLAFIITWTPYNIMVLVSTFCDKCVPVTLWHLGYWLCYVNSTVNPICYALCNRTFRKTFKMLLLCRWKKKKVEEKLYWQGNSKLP

rM1 E397D = target: T2, rM1 E397D (Rattus norvegicus, UniProt P08482, E397D); test: Calcium mobilization, rM1 E397D mutant CHO-K1 cells; type: cell-based; conditions: compared with wt rM1
T2 sequence (P08482 1-460 E397D): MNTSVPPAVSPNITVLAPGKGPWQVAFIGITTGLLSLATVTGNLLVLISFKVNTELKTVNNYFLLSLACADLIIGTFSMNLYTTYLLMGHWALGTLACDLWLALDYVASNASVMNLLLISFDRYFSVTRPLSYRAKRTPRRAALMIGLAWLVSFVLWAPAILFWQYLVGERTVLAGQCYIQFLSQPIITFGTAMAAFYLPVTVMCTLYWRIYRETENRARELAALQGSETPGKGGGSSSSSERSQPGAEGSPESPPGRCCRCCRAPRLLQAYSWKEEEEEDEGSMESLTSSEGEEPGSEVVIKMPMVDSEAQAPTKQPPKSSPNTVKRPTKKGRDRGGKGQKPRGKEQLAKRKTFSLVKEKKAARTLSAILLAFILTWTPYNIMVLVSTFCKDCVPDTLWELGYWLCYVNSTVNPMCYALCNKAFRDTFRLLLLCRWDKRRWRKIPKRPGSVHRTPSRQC
Outline: (§1)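 CHO-K1 cells were transiently transfected overnight at 37 °C with 10 μg of mutant rat M1 cDNA in pcDNA3.1+ using Fugene 6, then plated for the calcium assay. They were loaded with 2 μM Fluo-4 AM for 1 h at 37 °C in HEPES/probenecid-buffered HBSS, pH 7.4. Test compound dose–response series were added at 19 s. Calcium mobilization was measured as fluorescence increase over basal.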

hM2 = target: T3, hM2 (Homo sapiens, UniProt P08172); test: Calcium mobilization assay, agonist mode, M2; type: cell-based; conditions: up to 30 μM
T3 sequence (P08172 1-466): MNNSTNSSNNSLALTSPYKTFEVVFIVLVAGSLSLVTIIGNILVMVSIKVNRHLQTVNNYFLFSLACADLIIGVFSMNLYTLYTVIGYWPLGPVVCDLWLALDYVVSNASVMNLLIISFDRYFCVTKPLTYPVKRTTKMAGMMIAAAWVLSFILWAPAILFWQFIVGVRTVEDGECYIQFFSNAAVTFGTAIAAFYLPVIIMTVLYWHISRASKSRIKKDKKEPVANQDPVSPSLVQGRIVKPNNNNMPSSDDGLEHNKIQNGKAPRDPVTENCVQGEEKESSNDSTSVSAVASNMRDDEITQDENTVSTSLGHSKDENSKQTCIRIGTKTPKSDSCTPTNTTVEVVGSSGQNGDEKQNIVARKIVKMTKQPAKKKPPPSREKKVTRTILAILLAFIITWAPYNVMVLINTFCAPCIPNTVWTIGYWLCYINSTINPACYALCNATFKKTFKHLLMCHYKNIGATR
Outline: (§2)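 CHO-K1 cells stably expressing hM2/Gqi5 or rM4/Gqi5 (6 × 10^4 cells/well), or hM3 or hM5 (5 × 10^4 cells/well), were cultured overnight at 37 °C in 5% CO2. Cells were loaded with 2 μM Fluo-4 AM for 1 h at 37 °C in HBSS with 20 mM HEPES and 2.5 mM probenecid, pH 7.4. Eight-point test compound concentration series were added at 19 s of a 130 s read. Calcium flux was read as fluorescence fold over basal.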

rM1 E401H = target: T4, rM1 E401H (Rattus norvegicus, UniProt P08482, E401H); test: Calcium mobilization, rM1 E401H mutant CHO-K1 cells; type: cell-based
T4 sequence (P08482 1-460 E401H): T2 sequence (P08482 1-460 E397D) with D397E, E401H
Outline: as §1

M3 = M3 (Homo sapiens, UniProt P20309); test: [3H]-NMS competition binding, M3 CHO membranes; conditions: concentrations well above those required to fully activate M1
rM4 = target: T5, rM4 (Rattus norvegicus, UniProt P08485); test: Calcium mobilization assay, agonist mode, M4; type: cell-based; conditions: up to 30 μM
T5 sequence (P08485 1-478): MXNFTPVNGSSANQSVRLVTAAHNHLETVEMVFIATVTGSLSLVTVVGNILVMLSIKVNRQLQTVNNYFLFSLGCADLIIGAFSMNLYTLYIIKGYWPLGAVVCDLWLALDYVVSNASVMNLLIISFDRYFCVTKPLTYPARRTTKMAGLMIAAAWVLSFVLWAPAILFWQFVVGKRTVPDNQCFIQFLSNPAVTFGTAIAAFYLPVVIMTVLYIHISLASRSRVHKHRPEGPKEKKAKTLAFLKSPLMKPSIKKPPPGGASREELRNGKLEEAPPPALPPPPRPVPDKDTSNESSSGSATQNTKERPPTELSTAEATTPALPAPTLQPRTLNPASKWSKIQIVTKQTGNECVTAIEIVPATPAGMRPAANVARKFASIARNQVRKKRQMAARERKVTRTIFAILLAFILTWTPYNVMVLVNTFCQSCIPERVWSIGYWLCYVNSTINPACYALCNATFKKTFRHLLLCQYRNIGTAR
Outline: as §2

M3, sequence (P20309 whole entry): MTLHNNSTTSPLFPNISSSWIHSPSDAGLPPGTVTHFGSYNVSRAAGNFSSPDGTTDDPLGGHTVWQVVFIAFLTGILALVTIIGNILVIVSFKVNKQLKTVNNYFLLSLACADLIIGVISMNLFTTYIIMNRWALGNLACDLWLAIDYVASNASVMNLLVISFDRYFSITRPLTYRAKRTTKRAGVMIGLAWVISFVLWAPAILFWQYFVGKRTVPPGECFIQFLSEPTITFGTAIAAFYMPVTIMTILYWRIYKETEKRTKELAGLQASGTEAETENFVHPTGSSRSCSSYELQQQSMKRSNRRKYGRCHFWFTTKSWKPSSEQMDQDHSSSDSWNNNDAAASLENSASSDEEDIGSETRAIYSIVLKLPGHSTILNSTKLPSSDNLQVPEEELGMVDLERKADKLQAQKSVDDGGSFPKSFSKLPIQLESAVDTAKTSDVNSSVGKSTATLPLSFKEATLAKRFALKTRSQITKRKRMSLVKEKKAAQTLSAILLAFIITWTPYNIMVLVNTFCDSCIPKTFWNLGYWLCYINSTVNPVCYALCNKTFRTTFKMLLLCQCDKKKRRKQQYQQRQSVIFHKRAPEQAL

reduction of [3H]-NMS binding to M5 (M5): did not reduce
functional potency at E397D mutant (rM1 E397D): Not much potency appeared to be lost
agonist activity at M2 (hM2): no activity
EC50 (rM1 E401H): 1210 nM
Emax (rM1 E401H; CHO-K1, read-out: E401H mutant Emax): 29.4%
reduction of [3H]-NMS binding to M3 (M3): did not reduce
agonist activity at M4 (rM4): no activity
SMILES: CCOC(=O)N1CCC(NCCNC(=O)c2ccccc2)CC1 [VU0184670, ethyl 4-(2-benzamidoethylamino)piperidine-1-carboxylate]
